The nature of series [1]: Plasma concentration in Sprague-Dawley rat at 10 mg/kg, po after 360 mins. Type of series: ADME, organism-based. More on the design: dose 10 mg/kg, route oral.
A short description of series [2]: AUC (8 hrs) in Sprague-Dawley rat at 10 mg/kg, po. The following applies: plasma. The series is classed as ADME, organism-based. Set-up: time < 8 hr, dose 10 mg/kg, route oral.
Series [3] in a line: Cmax in Sprague-Dawley rat at 10 mg/kg, po. Type of series: ADME, organism-based. Set-up: dose 10 mg/kg, route oral. The conditions noted are these: in vivo.
A short description of series [4]: Half life in Sprague-Dawley rat at 1 mg/kg, iv. Type of series: ADME, organism-based. More on the design: dose 1 mg/kg, route intravenous. The following applies: in vivo.
Series [5] is described as follows: Volume of distribution at steady state in Sprague-Dawley rat at 1 mg/kg, iv. The conditions noted are these: in vivo, read-out: Vdss. Set-up: dose 1 mg/kg, route intravenous. The series is classed as ADME, organism-based.
Series [6] in a line: Volume of distribution at steady state in Beagle dog at 1 mg/kg, iv. Type of series: ADME, organism-based, Canis lupus familiaris. More on the design: dose 1 mg/kg, route intravenous. The following applies: in vivo, read-out: Vdss.
The nature of series [7]: Plasma concentration in Beagle dog at 1 mg/kg, iv after 4 hrs. The series is classed as ADME, organism-based, Canis lupus familiaris. Set-up: dose 1 mg/kg, route intravenous.
A short description of series [8]: Plasma concentration in Beagle dog at 1 mg/kg, iv after 8 hrs. Type of series: ADME, organism-based, Canis lupus familiaris. Set-up: dose 1 mg/kg, route intravenous.
Series [9] can be described thus: Plasma concentration in Beagle dog at 10 mg/kg, po after 1 hrs. Set-up: dose 10 mg/kg, route oral. Type of series: ADME, organism-based, Canis lupus familiaris.
Series [10] addresses T1, Androgen receptor (Mus musculus, UniProt P19091).
T1 sequence (P19091 whole entry): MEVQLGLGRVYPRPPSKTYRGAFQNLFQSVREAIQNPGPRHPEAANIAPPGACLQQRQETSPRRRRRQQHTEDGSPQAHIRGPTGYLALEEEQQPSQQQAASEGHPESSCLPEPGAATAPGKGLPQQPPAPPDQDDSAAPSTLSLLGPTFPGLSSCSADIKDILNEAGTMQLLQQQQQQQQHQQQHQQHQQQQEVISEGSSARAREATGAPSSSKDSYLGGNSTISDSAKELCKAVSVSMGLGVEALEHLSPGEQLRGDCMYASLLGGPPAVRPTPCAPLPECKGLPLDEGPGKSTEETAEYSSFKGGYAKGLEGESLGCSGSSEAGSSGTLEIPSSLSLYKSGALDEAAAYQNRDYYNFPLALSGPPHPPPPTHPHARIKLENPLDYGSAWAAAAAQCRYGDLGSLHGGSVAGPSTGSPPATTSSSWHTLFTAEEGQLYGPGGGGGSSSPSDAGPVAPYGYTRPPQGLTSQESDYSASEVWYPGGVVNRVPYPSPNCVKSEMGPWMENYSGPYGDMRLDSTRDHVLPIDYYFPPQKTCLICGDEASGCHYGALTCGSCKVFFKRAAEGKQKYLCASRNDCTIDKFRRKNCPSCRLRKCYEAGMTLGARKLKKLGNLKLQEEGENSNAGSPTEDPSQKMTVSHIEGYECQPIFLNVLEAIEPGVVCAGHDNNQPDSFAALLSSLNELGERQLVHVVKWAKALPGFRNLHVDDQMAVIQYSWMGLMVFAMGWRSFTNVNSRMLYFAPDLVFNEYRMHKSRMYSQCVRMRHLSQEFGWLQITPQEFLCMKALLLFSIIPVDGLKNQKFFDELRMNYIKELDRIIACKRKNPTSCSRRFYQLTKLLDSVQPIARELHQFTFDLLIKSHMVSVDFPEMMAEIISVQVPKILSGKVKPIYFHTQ
Kind of series: Agonist activity at androgen receptor in mouse NIH3T3 cells transiently transfected with beta-galactosidase reporter gene assessed as cellular transformation by R-SAT assay.

A short description of series [11]: Agonist activity at androgen receptor LBD T877A mutant in mouse NIH3T3 cells transiently transfected with beta-galactosidase reporter gene assessed as cellular transformation by R-SAT assay relative to dihydrotestosterone. Type of series: functional. In a few lines:
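AR expression vector transiently co-transfected (Polyfect) with β-galactosidase and coactivators SRC1, DRIP205 and GRIP1 into NIH-3T3 fibroblasts at 60-70% confluency. ONPG substrate added, absorbance read at 420 nm. EC50 from a hyperbolic fit. Mean ± SEM of three or more independent experiments.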

Series [12] concerns Liver microsomes. Kind of series: Metabolic stability in human liver microsomes assessed as intrinsic clearance. Type of series: ADME, Microsome.
The subject of series [13] is Liver microsomes. Kind of series: Metabolic stability in rat liver microsomes assessed as intrinsic clearance. The series is classed as ADME, Microsome.
In series [14] the target is T2, Androgen receptor (Homo sapiens, UniProt P10275).
T2 sequence (P10275 whole entry): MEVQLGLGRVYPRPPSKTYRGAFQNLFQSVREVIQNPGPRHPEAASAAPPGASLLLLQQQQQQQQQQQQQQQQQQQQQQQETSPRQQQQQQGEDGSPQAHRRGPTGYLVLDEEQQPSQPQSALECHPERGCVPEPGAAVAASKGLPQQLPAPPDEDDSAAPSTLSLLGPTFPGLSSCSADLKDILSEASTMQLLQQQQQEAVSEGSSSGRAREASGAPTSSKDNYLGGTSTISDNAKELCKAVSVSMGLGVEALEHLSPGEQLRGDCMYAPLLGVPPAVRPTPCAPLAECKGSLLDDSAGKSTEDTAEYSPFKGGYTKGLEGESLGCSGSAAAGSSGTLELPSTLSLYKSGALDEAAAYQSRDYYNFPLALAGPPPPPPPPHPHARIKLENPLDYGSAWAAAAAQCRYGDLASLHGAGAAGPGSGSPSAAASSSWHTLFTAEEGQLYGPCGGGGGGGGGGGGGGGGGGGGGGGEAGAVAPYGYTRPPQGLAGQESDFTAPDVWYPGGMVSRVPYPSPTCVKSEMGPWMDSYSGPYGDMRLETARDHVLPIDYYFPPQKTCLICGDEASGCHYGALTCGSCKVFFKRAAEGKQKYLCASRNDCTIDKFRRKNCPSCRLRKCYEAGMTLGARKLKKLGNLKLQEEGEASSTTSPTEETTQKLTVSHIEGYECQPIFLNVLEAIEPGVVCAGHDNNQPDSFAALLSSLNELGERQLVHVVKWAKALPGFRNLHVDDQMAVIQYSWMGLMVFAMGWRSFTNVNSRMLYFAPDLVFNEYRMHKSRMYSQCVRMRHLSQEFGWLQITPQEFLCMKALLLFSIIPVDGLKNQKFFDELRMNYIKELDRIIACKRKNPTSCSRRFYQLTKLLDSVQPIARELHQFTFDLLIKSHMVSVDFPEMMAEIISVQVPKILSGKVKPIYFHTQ
Kind of series: Agonist activity at androgen receptor in human MDA-KB2 cells transfected with MMTV linked luciferase assessed as transcriptional activation by luciferase reporter gene assay.

A short description of series [15]: Plasma concentration in Sprague-Dawley rat at 1 mg/kg, iv after 10 mins. Type of series: ADME, organism-based. Set-up: dose 1 mg/kg, route intravenous.
Series [16] in a line: Plasma concentration in Sprague-Dawley rat at 10 mg/kg, po after 10 mins. The series is classed as ADME, organism-based. Set-up: dose 10 mg/kg, route oral.
Series [17] deals with Rattus norvegicus. The series can be described thus: Androgenic effect in rat ORX model assessed as reversal of testosterone propionate-induced prostate weight treated at 10 mg/kg, po. Type of series: functional, organism-based. More on the design: dose 10 mg/kg. The following applies: Prostate gland.
Series [18] can be described thus: Metabolic stability in human hepatocyte assessed as half life. The series is classed as ADME, cell-based, Liver. The conditions noted are these: hepatocytes.
A short description of series [19]: Cmax in Beagle dog at 1 mg/kg, iv. The conditions noted are these: in vivo. More on the design: dose 1 mg/kg, route intravenous. The series is classed as ADME, organism-based, Canis lupus familiaris.

pEC50: −log10 of the molar value. Calls of active or inactive are those of the source. The calls are words filed in the database; no cut-off is given here.

Turning to `Cc1c(N2[C@@H]3CC[C@H]2C[C@@](C)(O)C3)ccc(C#N)c1Cl`, the concentration at 6 h in series [1] amounted to 350 ng/mL. In addition, the AUC at 8 h in series [2] is 2370 ng·h/mL. Moreover, the Cmax in series [3] turned out to be 421 ng/mL; in series [19], 357 ng/mL. The half-life was 2.46 h in series [4] and 5 h in series [18]. For the same compound, the figures for the Vd in series [5] and in series [6] were 3.91 L/kg and 6.1 L/kg, respectively. Further, the concentration at 4 h in series [7] was found to be 18.5 ng/mL. This compound also yielded a concentration at 8 h in series [8] of 5.5 ng/mL. In [9], this compound gave a concentration at 1 h of 408 ng/mL. Moreover, the figures for the pEC50 in series [10] and in [14] were 9.00 and 9.60, respectively. In [11], the Efficacy is listed as 37%. Moreover, the CL came to 28 uL/ml.millig in series [12] and 72 uL/ml.millig in series [13]. Moreover, the concentration at 10 min in series [15] worked out at 447 ng/mL; in series [16], 148 ng/mL. Besides, the result in series [17] was Active.
